Assay [1] deals with T1, Mineralocorticoid receptor (Homo sapiens, UniProt P08235).
T1 sequence (P08235 whole entry): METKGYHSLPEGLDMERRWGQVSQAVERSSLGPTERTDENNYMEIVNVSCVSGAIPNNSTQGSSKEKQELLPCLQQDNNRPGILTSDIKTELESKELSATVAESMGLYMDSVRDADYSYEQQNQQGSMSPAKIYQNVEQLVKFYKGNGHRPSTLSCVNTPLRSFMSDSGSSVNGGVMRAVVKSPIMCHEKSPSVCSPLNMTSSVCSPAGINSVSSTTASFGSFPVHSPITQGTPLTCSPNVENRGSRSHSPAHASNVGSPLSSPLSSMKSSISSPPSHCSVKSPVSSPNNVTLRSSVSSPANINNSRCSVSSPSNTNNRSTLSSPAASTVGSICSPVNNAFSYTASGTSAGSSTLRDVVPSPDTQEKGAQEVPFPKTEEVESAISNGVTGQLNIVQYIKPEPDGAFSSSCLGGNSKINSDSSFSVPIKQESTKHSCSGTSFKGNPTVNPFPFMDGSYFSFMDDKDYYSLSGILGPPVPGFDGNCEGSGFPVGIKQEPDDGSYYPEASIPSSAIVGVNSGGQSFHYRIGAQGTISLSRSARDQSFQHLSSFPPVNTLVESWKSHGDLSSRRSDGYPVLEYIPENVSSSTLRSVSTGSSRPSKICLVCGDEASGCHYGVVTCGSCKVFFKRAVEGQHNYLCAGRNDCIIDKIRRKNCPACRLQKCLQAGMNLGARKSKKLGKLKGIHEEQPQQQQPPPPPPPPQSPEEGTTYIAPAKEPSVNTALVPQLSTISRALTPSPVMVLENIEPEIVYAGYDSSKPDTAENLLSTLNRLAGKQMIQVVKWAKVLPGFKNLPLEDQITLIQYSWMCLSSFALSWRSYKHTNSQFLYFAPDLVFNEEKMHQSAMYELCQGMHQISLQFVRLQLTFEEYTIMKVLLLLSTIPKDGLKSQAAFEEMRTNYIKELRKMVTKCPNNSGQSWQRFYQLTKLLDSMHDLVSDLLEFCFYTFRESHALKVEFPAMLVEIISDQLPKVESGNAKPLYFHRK
Kind of assay: Agonist activity at mineralocorticoid receptor in human A549 cells. The format is functional, cell-based.

Assay [2] addresses T2, Glucocorticoid receptor (Homo sapiens) (UniProt P04150).
T2 sequence (whole entry): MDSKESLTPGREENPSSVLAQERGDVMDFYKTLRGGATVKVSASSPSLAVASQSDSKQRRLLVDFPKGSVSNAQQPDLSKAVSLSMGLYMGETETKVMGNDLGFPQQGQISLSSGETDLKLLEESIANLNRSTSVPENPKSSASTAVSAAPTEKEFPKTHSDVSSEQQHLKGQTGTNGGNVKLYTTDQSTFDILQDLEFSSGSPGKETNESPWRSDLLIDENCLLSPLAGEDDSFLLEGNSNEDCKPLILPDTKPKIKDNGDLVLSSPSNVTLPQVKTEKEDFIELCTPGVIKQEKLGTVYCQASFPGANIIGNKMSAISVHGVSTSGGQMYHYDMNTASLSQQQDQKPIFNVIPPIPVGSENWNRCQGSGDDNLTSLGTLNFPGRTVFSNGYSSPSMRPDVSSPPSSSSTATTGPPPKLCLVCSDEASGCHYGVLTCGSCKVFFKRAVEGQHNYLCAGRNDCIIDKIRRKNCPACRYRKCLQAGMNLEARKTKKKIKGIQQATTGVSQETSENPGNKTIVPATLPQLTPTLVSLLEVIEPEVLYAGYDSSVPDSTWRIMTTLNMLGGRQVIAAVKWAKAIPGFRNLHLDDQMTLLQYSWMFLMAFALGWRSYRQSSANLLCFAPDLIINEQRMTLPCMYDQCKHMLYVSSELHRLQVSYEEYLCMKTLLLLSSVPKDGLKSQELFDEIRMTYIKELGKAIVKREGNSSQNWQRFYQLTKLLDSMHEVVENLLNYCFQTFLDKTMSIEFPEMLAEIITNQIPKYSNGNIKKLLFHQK
Kind of assay: Transactivation activity at glucocorticoid receptor in human 13D3/Huh7 cells assessed as induction of tyrosine aminotransferase activity after 24 hrs relative to Dexamethasone. The format is cell-based. Conditions: Huh-7. Summed up: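 Human 13D3/Huh7 hepatoma cells, 20 K/well, were incubated overnight at 37 °C/5% CO2. They were then treated overnight with compounds in assay medium containing 20 μM forskolin. The reaction was stopped with KOH and A340 read. Results are % activation, with EC50 derived.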

Assay [3] is described as follows: Selectivity ratio of Ki of GRapha to Ki of estrogen receptor alpha.
Assay [4] concerns the target T2, Glucocorticoid receptor (Homo sapiens). The assay can be described thus: Transrepression activity of glucocorticoid receptor in human A549 cells assessed as inhibition of IL1beta-stimulated NFkappaB-dependent E-selectin transcription by luciferase reporter gene assay relative to Dexamethasone. The format is cell-based.
The target in another assay is T3, Glucocorticoid receptor (Homo sapiens, UniProt P04150).
T3 sequence (P04150 whole entry): T2 sequence (whole entry)
The assay can be described thus: Transactivation activity at glucocorticoid receptor in human 13D3/Huh7 cells assessed as induction of tyrosine aminotransferase activity after 24 hrs. The format is cell-based, Huh-7.

The next assay addresses T4, Progesterone receptor (Homo sapiens, UniProt P06401).
T4 sequence (P06401 whole entry): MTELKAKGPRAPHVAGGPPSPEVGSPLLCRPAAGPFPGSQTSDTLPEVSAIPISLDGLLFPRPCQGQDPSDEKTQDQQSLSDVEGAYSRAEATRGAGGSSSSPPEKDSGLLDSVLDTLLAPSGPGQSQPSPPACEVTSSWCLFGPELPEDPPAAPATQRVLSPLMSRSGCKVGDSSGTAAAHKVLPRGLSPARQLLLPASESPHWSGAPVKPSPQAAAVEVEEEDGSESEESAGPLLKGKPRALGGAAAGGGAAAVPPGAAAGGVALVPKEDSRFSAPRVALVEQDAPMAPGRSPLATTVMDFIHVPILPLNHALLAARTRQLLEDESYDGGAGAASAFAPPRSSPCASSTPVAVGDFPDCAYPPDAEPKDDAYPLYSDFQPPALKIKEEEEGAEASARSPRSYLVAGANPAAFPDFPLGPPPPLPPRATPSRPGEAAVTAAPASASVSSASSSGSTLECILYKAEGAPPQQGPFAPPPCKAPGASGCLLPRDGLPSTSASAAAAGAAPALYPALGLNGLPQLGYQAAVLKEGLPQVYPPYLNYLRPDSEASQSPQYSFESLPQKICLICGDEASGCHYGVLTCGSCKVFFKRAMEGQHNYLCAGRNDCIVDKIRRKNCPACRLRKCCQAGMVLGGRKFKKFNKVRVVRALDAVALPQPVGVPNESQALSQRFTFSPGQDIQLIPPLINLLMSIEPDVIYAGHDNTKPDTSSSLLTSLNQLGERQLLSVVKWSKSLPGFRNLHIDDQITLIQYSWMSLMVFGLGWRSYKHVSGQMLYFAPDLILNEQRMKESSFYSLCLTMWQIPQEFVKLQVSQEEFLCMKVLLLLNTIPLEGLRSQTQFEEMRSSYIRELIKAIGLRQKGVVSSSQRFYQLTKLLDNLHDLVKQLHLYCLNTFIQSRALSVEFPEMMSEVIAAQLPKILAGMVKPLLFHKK
The assay can be described thus: Binding affinity to progesterone receptor by fluorescence polarization assay. Summed up:
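Fluorescence polarization competition of test compound against a fluorescently labelled ligand for binding to full-length receptor or its ligand-binding domain.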

For `CC(C)(C(=O)Nc1nccs1)[C@@H](c1ccccc1)c1ccc(O)c(F)c1`, the half-maximal effective concentration (EC50) (as a rule, the concentration at which the effect is half-maximal) in assay [1] is more than 5000 nM; at Glucocorticoid receptor it was 36.1 nM. In addition, the Efficacy stood at 48% in assay [2] and 68% in assay [4]. The Ratio Ki in assay [3] is more than 6800. In addition, at Progesterone receptor, the Ki (in general, the equilibrium dissociation constant of an inhibitor or competing ligand from its target) was 53 nM.
`CC(C)(C(=O)Nc1nccs1)[C@@H](c1ccccc1)c1ccc(O)c(Br)c1`: the concentration giving a half-maximal response (EC50) was more than 5000 nM in assay [1] and 142 nM on Glucocorticoid receptor. Also, the Efficacy in assay [2] is 29%; in assay [4] it was 71%. In assay [3], the Ratio Ki is more than 6800. In addition, the Ki at Progesterone receptor was 31 nM.
As to `CC(C)(C(=O)Nc1nccs1)[C@@H](c1ccccc1)c1ccc(O)cc1`, the EC50 in assay [1] is more than 5000 nM; on Glucocorticoid receptor, 251 nM. Moreover, the Efficacy in assay [2] is 21%; in assay [4], 52%. Also, in assay [3], the Ratio Ki was more than 6800. The compound further returned a Ki at Progesterone receptor of 273 nM.
Turning to `CC(C)(C(=O)Nc1nccs1)[C@H]1c2ccccc2Oc2cc(O)ccc21`, the half-maximal effective concentration (EC50) in assay [1] was more than 5000 nM; on Glucocorticoid receptor it was 27.1 nM. The Efficacy in assay [2] turned out to be 39%; in assay [4], 68%. In addition, the Ratio Ki in assay [3] was more than 6800. The compound also registered an inhibitory constant (Ki) at Progesterone receptor of 22 nM.
As to `CC(C)(C(=O)Nc1nncs1)[C@H]1c2ccccc2Oc2cc(O)ccc21`, the EC50 in assay [1] is more than 5000 nM; on Glucocorticoid receptor, 91.3 nM. The values for the Efficacy in assay [2] and in assay [4] were 45% and 62%, respectively. Besides, the Ratio Ki in assay [3] was more than 6800. The compound further showed a Ki at Progesterone receptor of 53 nM.

These data come from ChEMBL document CHEMBL1799968, “Dimethyl-diphenyl-propanamide derivatives as nonsteroidal dissociated glucocorticoid receptor agonists” (J Med Chem, 2010).
